Assay outcomes as filed in PubChem BioAssay.
STAT1 inh – STAT1 signaling inhibitors, primary screen, cell-based, HTS, luciferase reporter; AID 920, 2007; actives 0.35% (n = 200,000); NIH 3T3 STAT1-luciferase reporter, IFN-gamma, luminescence; inhibition, % at 5.5 µM;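 active = inhibition above a set limit, the mean inhibition across all tested compounds plus 3 SD, cut at about 34% in these data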;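 also: 0% = IFN-gamma with DMSO and 100% = IFN-gamma with 300 µM nifuroxazide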
STAT3 act-1 – IL-6 driven STAT3 reporter potentiators, primary screen, U3A cells, luciferase, luminescence, MLSCN library; AID 871, 2007; IL-6 STAT3-luciferase reporter; 100% = signal with IL-6 EC80 alone; actives 0.91% (n = 190,000); activation (% of control), % at 5.6 µM;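 active = activation above the screen-wide mean of compound activation plus 3 SD, cut at about 130% in these data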;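 also: 0% = background luminescence of wells with medium and substrate only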
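Test system: human U3A cells carrying STAT3-luciferase construct; control set: IL-6-only wells as 100% reference; timing: compound pre-incubation 1 h before IL-6, then 6 h stimulation at 37 °C; also added: IL-6 stimulus at 33 ng/mL final; evaluation: % activation versus median of IL-6-stimulated wells; detection: reporter luminescence signal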
HSP90 inh – HSP90 inhibitors, primary screen, cell lysate, luminescence; Rabbit reticulocyte lysate, luciferase refolding luminescence, 3 h; Heat shock protein HSP 90 (rabbit reticulocyte lysate; luciferase refolding); actives 0.91% (n = 290,000); inhibition, % at 5.6 µM;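 active = inhibition above the screen-wide mean plus 3 SD, computed separately per campaign, cut at about 16% in these data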;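 also: 0% = DMSO wells and 100% = 60 µM geldanamycin wells; inhibitors lower the luminescence because luciferase stays unfolded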
STAT3 blocker – IL-6 driven STAT3 reporter inhibitors, primary screen, U3A cells, luciferase, luminescence, MLSCN library; inhibition, % at 5.5 µM; actives 0.89% (n = 190,000); AID 862, 2007; IL-6 STAT3-luciferase reporter; host cell line lacks STAT1;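 active = inhibition above the mean inhibition across all screened compounds plus 3 SD, cut at about 44% in these data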;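 also: 0% = DMSO only wells and 100% = 100 µM nifuroxazide control wells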
STAT3 act-2 – STAT3 reporter potentiators, retest of hits, confirmation, U3A cells, luciferase, luminescence. shares compounds with STAT3 act-1. IL-6 potentiation; U3A cells lack STAT1; 100 means same as IL-6 alone. AID 1267, 2008. actives 64% (n = 1,200). potentiation (% of control), % at 5.7 µM;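 active = percent activation of the STAT3 luciferase reporter above a set limit taken from the earlier primary screen, cut at about 130% in these data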;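 also: 0% = background signal of medium plus substrate and 100% = median of IL-6 with DMSO wells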
NFkB act 2 – NF-kB reporter activators in human cells, counter-screen for STAT3 activator project | AID 1309, 2008 | shares compounds with STAT3 act-1 | NF-kappaB reporter activation | activation (% of control), % at 5.7 µM | actives 11% (n = 1,200); in the data active = activation above about 120%;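 also: reporter induced by TNF-alpha stimulation; 100% = median of stimulated DMSO wells and 0% = no signal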
STAT1 act – STAT1 reporter activators, IFN-gamma induced, counter-screen for STAT3 activator project, cell-based, NIH 3T3, luciferase luminescence. shares compounds with STAT3 act-1. NIH 3T3 STAT1-luciferase reporter. activation (% of control), % at 5.7 µM. actives 13% (n = 1,200);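 active = activation above the solvent-only control well mean plus 3 SD, set per screening run, cut at about 120% in these data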;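 also: 100% = IFN-gamma with DMSO median signal so 100% means no change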
The depositor's hits bear a star; / = not tested or not shown. A selection: hits, their analogues and other compounds. The true share with any hit is near 2%.

SMILES | STAT1 inh | STAT3 act-1 | HSP90 inh | STAT3 blocker | STAT3 act-2 | NFkB act 2 | STAT1 act
CCC(C)(C)n1nnnc1CN1CCc2ccccc21 | -4 | 145* | 1 | -53 | 126 | 105 | 103
CCc1ccc(NC(=O)c2n[nH]c(=O)c3ccccc23)cc1 | / | / | 0 | / | / | / | /
O=C1C(=C(c2ccccc2)c2ccccc2)Nc2ccccc21 | 10 | 147* | 1 | -47 | 139* | 101 | 95
COc1ccc(C)cc1-n1nnnc1SCc1nc2ccccc2s1 | -19 | 147* | 2 | -47 | 144* | 119 | 128*
Cc1ccccc1N1CCN(Cc2c[nH]c3ccccc23)CC1 | 6 | 143* | -2 | -41 | 137* | 99 | 96
Cc1cc(C)n2nc(Nc3ccccc3)cc2n1 | 18 | 157* | -3 | -62 | 168* | 112 | 105
CC1CCCN(C(=O)Cn2nnc(-c3ccc(S(C)(=O)=O)cc3)n2)C1 (configuration not stated) | / | / | -5 | / | / | / | /
O=C(O)CCNc1cc2ccccc2cc1C(=O)O | -1 | 142* | 7 | -46 | 97 | 106 | 105
Cn1c2ccccc2c2cc(C(=O)NNS(=O)(=O)c3ccc(F)cc3)sc21 | 1 | 136* | 2 | -42 | 127 | 96 | 103
COc1ccccc1C(=O)Nc1nnc(C)s1 | -28 | 103 | 0 | 3 | / | / | /
CC(C)(C)C1c2[nH]c3ccccc3c2CCN1CCCn1cccn1 (configuration not stated) | 22 | 108 | 1 | -4 | / | / | /
Cc1nn(-c2ccc(Cl)c(Cl)c2)c(=O)c2ccccc12 | -3 | 146* | 1 | -42 | 138* | 123* | 134*
Cc1c(NC(=O)COC(=O)c2cc3c4ccccc4n(C)c3s2)c(=O)n(-c2ccccc2)n1C | 4 | 158* | 1 | -68 | 136* | 102 | 96
Cn1ccs/c1=N\C(=O)Nc1cccc(Cl)c1 | -65 | 95 | -2 | 11 | / | / | /
CC(=O)N1CCC(=NNc2nc3ccccc3[nH]2)CC1 | -29 | 143* | 6 | -55 | 144* | 112 | 110
O=[N+]([O-])c1ccc(Nc2nc(NC3CCCCC3)nc(N3CCCC3)n2)cc1 | 12 | 90 | 10 | 16 | / | / | /
COc1ccccc1NS(=O)(=O)NC(=O)c1c(C)[nH]c2ccccc12 | / | / | -4 | / | / | / | /
COc1ccc(OC)c(NC(=O)CSc2nccn2Cc2ccco2)c1 | / | / | -1 | / | / | / | /
Cc1[nH]n(-c2ccccc2)c(=O)c1/C=C1/C=c2ccccc2=N1 | -2 | 156* | -3 | -63 | 170* | 101 | 100
COc1ccccc1C(=O)NNC1=C(C(=O)C(F)(F)F)CCC1 | -4 | 150* | -3 | -63 | 128 | 106 | 102
Cc1nn(-c2ccc3ccccc3c2)c(=O)c2ccccc12 | -55 | 124 | -4 | -23 | / | / | /
Cc1ccccc1Cn1c(-c2cncs2)nc2ccccc21 | -5 | 108 | -1 | -5 | / | / | /
Cn1c(CNc2ccccc2O)nc2ccccc21 | 0 | 159* | 1 | -65 | 179* | 107 | 98
Cc1ccc2nc3c(nc2c1)-c1ccccc1C3=O | -15 | 174* | 3 | -90 | 159* | 116 | 129*
Cc1cc(C)nc(N/N=C/c2cc3c(cc2[N+](=O)[O-])OCO3)n1 | 6 | 94 | -6 | 12 | / | / | /
SMILES | STAT1 inh | STAT3 act-1 | HSP90 inh | STAT3 blocker | STAT3 act-2 | NFkB act 2 | STAT1 act
CC(=O)Nc1ccc(N/C=C(\C=O)c2nc3ccccc3o2)cc1 | 3 | 147* | -1 | -57 | 151* | 94 | 103
NNC(=O)c1cc2c(N3CCC(Cc4ccccc4)CC3)ncnc2s1 | 22 | 82 | 1 | 24 | / | / | /
C=CCSc1nc2sc3c(c2c(=O)[nH]1)CC(C)(CC)OC3 (configuration not stated) | / | / | 1 | / | / | / | /
CCN=c1scc(-c2ccc(F)cc2)n1/N=C/c1ccccn1 | -41 | 85 | -5 | 24 | / | / | /
CC(=O)Oc1ccc(/C=N/NS(=O)(=O)c2ccccc2)cc1 | -6 | 90 | -1 | 19 | / | / | /
CCn1nc(CC(C)C)cc1C(=O)N1CCCC(Nc2ccc(OC)cc2)C1 (configuration not stated) | / | / | -7 | / | / | / | /
CCn1c(SCc2nc3ccccc3s2)nnc1-c1ccccc1 | -18 | 171* | 2 | -78 | 145* | 117 | 134*
CCCCN(CC)CCCNC(=O)c1cc2c(-c3ccc(OC)c(OC)c3)nn(C)c2s1 | / | / | 1 | / | / | / | /
Cc1ccc(OCC(=O)c2c[nH]c3ccccc23)c([N+](=O)[O-])n1 | -19 | 158* | 2 | -59 | 165* | 103 | 107
Cc1cccc(CSc2[nH]c(=O)ncc2C)c1 | / | / | -1 | / | / | / | /
CCOc1ccc(NC(=O)C(C)Oc2ccccc2C(=O)Nc2ccc(C)c(Cl)c2)cc1 (configuration not stated) | -10 | 149* | -5 | -61 | 137* | 111 | 103
Cc1nc2nc(-c3ccc(Cl)cc3)nn2c(C)c1Cl | 9 | 167* | 3 | -84 | 164* | 118 | 124*
CCCCNC(=O)c1cc2c(-c3ccc(Cl)cc3)nn(C)c2s1 | -2 | 138* | -2 | -36 | 151* | 111 | 105
Cc1cccc(C2c3[nH]c4ccccc4c3CCN2Cc2cccn2-c2ncccn2)c1 (configuration not stated) | 4 | 149* | 4 | -54 | 156* | 106 | 98
Clc1nnc(N/N=C/c2ccccc2)c2ccccc12 | -24 | 159* | 0 | -60 | 163* | 124* | 163*
O=C(NNC1=C(C(=O)C(F)(F)F)CCC1)c1ccccc1O | 4 | 177* | 2 | -80 | 148* | 101 | 102
CCOC(=O)c1sc(Nc2nc3c(F)cccc3s2)cc1C | 1 | 145* | -1 | -53 | 150* | 134* | 104
O=C(O)C(Cc1ccccc1)N1C(=O)c2cccc3cccc(c23)C1=O (configuration not stated) | 12 | 144* | 3 | -45 | 143* | 105 | 93
CCOC(=O)c1cnc(-c2ccccc2)nc1N(C)C | -18 | 173* | -2 | -87 | 155* | 116 | 136*
Cc1ccc(N(Cc2cc3ccc(C)cc3[nH]c2=O)S(C)(=O)=O)c(C)c1 | / | / | 1 | / | / | / | /
Cc1cccc(C2c3[nH]c4ccccc4c3CCN2C(=O)c2ccc(=O)[nH]c2)n1 (configuration not stated) | -7 | 143* | -6 | -41 | 120 | 101 | 99
O=C(CCNC(=O)N1CCn2c1nc1ccccc12)NCc1ccccc1Cl | / | / | 0 | / | / | / | /
